Published values pooled from the literature.
Each line is one published result; the experiments were not run side by side.
Observed: enzyme activity
Action: inhibitor
HIPK4: Homeodomain-interacting protein kinase 4 (HIPK4, Homo sapiens, UniProt Q8NE63)
MARK2: Serine/threonine-protein kinase MARK2 (MARK2, Homo sapiens, UniProt Q7KZI7)

The remaining activity of `COc1cc(Cl)c(C(=O)N[C@@H](CN[C@H]2CC[C@@H](N)CC2)Cc2ccc(C#N)cc2)cc1-c1ccc(CN[C@H](C)c2ccc(C)cc2)o1` is reported as 89% (Wee1-like protein kinase 2 (WEE2, Homo sapiens, UniProt P0C1S8); 1 µM).
The remaining activity of `O=C(O)c1ccc2c(c1)nc(NCCc1ccccc1)c1ccncc12` is reported as 5% (HIPK4; radiometric; 1 µM).
For `Cc1ccc(C(=O)Nc2ccc(CN3CCN(C)CC3)c(C(F)(F)F)c2)cc1C#Cc1cnc2cccnn12`, the remaining activity was 89% (Uncharacterized serine/threonine-protein kinase SBK3 (SBK3, Homo sapiens, UniProt P0C264); 23.5 nM).
`NS(=O)(=O)c1ccc(CNc2ccnc(Nc3cccc(NC(=O)N4CCCC4)c3)n2)cc1` gave a remaining activity of 115% (MARK2; radiometric; 1 µM).
With `O=C(O)c1ccc2c(c1)nc(Nc1ccc(Cl)cc1)c1ncncc12` the remaining activity was 62% (HIPK4; radiometric; 1 µM).
With `CC1=CC(=O)c2ccccc2C1=O` the remaining activity was 68% (TcPGFS (Trypanosoma cruzi, UniProt Q8I6L9); 200 µM).
`O=C(O)c1ccc2c(c1)nc(Nc1ccccc1)c1ncncc12` has a remaining activity of 103% (HIPK4; radiometric; 1 µM).
With `CC[C@H](C)[C@H](NC(=O)[C@H](CCC(N)=O)NC(=O)[C@H](CC(C)C)NC(=O)[C@H](CCSC)NC(=O)[C@H](CCCCN)NC(=O)[C@H](CO)NC(=O)[C@H](CO)NC(=O)[C@H](CCSC)NC(=O)[C@H](CC(C)C)NC(=O)[C@H](CC(N)=O)NC(=O)[C@@H](NC(=O)[C@@H](NC(=O)[C@H](CO)NC(=O)[C@H](CC(C)C)NC(=O)[C@H](CS)NC(=O)[C@H](CCCNC(=N)N)NC(=O)[C@H](CC(=O)O)NC(=O)[C@H](Cc1c[nH]c2ccccc12)NC(=O)[C@H](Cc1ccccc1)NC(=O)[C@H](C)NC(=O)[C@H](CCC(=O)O)NC(=O)[C@@H](N)CCCCN)C(C)C)[C@@H](C)CC)C(=O)N[C@@H](CC(N)=O)C(=O)N[C@@H](C)C(=O)O` the remaining activity was 80% (Cyclin-dependent kinase 5, with p25 (CDK5, Homo sapiens, UniProt Q00535); radiometric; 50 µM; 20 min).
`Brc1cnc(Nc2cccc(CN3CCOCC3)c2)nc1NCCc1c[nH]cn1` has a remaining activity of 5% (MARK2; radiometric; 1 µM).
With `CCCOc1ccc(OC)c(F)c1C(=O)c1ccc(C(=O)N[C@@H]2CNC[C@H]2NC(=O)c2ccc3[nH]ncc3c2)cc1` the remaining activity was 119% (Ribosomal protein S6 kinase alpha-1 (Rps6ka1, Rattus norvegicus, UniProt Q63531); 0.1 µM).
